Activity calls are given as the source filed them.
What was measured:
Candida albicans [1] = assay: Antifungal activity against Fluconazole resistant Candida albicans isolate 17 at 542.7 uM after 48 hrs by CLSI method; format: functional, organism-based
How it was run: (§1)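 Candida in CLSI broth microdilution. Saline colony suspension set to 1.5 × 10³ CFU/ml (final) in MOPS-buffered RPMI 1640, pH 7.0. Test agent given as twofold serial dilutions in 20% DMSO-saline, duplicate wells. 35°C for 48 h. Growth read as OD530 before and after incubation. Percent inhibition scored at the highest test concentration.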

Candida albicans [2] = assay: Antifungal activity against Candida albicans ATCC 14053 at 542.7 uM after 48 hrs by CLSI method; format: functional, organism-based
Trichophyton rubrum [3] = assay: Antifungal activity against Trichophyton rubrum ATCC MYA-4438 by CLSI method; format: functional, organism-based
How it was run: (§2)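 Growth scraped from 1- to 6-week-old potato dextrose slants and filtered through Miracloth. Diluted in 5% Alamar blue-RPMI 1640 (MOPS pH 7.0) to 2.7 × 10⁴ CFU/ml. Eleven twofold dilutions in duplicate. Fluorescence at 544 nm excitation/590 nm emission read before and after 35°C, 5 days. IC50 fitted from percent growth. MIC taken as no detectable growth; MFC from clear or blue wells plated on PD agar.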

Candida parapsilosis [4] = assay: Antifungal activity against Candida parapsilosis ATCC 22019 at 542.7 uM after 48 hrs by CLSI method; format: functional, organism-based
How it was run: (§3)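 Yeast suspensions made from 3-5 colonies off 24-72 h SD agar plates in saline. They were diluted by OD630 standard curve in RPMI 1640 (0.2% dextrose, 0.03% glutamine, 0.165 M MOPS, pH 7.0) to 1.5 × 10³ CFU/ml. Twofold dilutions (11 concentrations, 20% DMSO-saline) run in duplicate. OD530 read before and after 35°C, 48 h. Line values are top test concentrations; no-growth endpoints give MIC/MFC.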

Aspergillus flavus = assay: Antifungal activity against Aspergillus flavus ATCC 204304 at 542.7 uM after 48 hrs by CLSI method; format: functional, organism-based
Candida parapsilosis [5] = assay: Antifungal activity against Candida parapsilosis ATCC 22019 after 48 hrs by CLSI method; format: functional, organism-based; settings: Lodderomyces parapsilosis, ATCC 22019, 48 h; how it was run: as §3
Cryptococcus neoformans [6] = assay: Antifungal activity against Cryptococcus neoformans ATCC 66031 after 72 hrs by CLSI method; format: functional, organism-based; settings: ATCC 66031, 72 h
How it was run: (§4)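 SD broth replaced RPMI because growth in RPMI was poor; other CLSI conditions were kept. Inoculum was 1.5 × 10³ CFU/ml from colonies on SD agar, checked by plating. Twofold serial dilutions (11 concentrations) in 20% DMSO-saline were tested in duplicate. OD530 was read before and after incubation at 35°C for 72 h. Percent growth gave IC50; the MIC is the lowest concentration with no detectable growth.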

Pichia kudriavzevii [7] = assay: Antifungal activity against Candida krusei ATCC 6258 after 48 hrs by CLSI method; format: functional, organism-based; settings: ATCC 6258, 48 h
How it was run: (§5)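 Candida inocula came from 24–72-h SD agar colonies suspended in saline. They were diluted by OD630 standard curve into RPMI 1640 (0.2% dextrose, 0.03% glutamine, 0.165 M MOPS, pH 7.0) to 1.5 × 10³ CFU/ml. Compounds were run as 11 twofold dilutions in 20% DMSO-saline, in duplicate, at 35°C for 48 h, with OD530 read before and after. Percent growth at the top concentration, IC50, MIC, and MFC (SD agar plating) were derived.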

Nakaseomyces glabratus = assay: Antifungal activity against Candida glabrata ATCC 90030 at 542.7 uM after 48 hrs by CLSI method; format: functional, organism-based; how it was run: as §5
Candida albicans [8] = assay: Antifungal activity against Candida albicans ATCC 60193 after 48 hrs by CLSI method; format: functional, organism-based; settings: ATCC 60193, 48 h
How it was run: (§6)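 CLSI broth microdilution. Colonies from 24–72 h SD agar suspended in saline and sized by OD630 standard curve. Inoculum 1.5 × 10³ CFU/ml (final) in RPMI 1640 (0.2% dextrose, 0.03% glutamine, 0.165 M MOPS, pH 7.0). Twofold dilutions (11 levels) from 20% DMSO-saline, in duplicate. 35°C for 48 h, OD530 read before and after. IC50 fitted from % growth. MIC: no detectable growth. MFC: subculture onto SD agar.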

Candida albicans [9] = assay: Antifungal activity against Fluconazole resistant Candida albicans clinical isolate 17 after 48 hrs by CLSI method; format: functional, organism-based; how it was run: as §6
[10] = tested on: Trichophyton mentagrophytes; assay: Antifungal activity against Trichophyton mentagrophytes ATCC MYA-4439 by CLSI method; format: functional, organism-based; how it was run: as §2
Trichophyton rubrum [11] = assay: Antifungal activity against Trichophyton rubrum ATCC 10218 by CLSI method; format: functional, organism-based; how it was run: as §2
[12] = tested on: Trichophyton mentagrophytes; assay: Antifungal activity against Trichophyton mentagrophytes ATCC 9533 at 542.7 uM after 5 days by CLSI method; format: functional, organism-based
[13] = tested on: Trichophyton mentagrophytes; assay: Antifungal activity against Trichophyton mentagrophytes ATCC 9533 by CLSI method; format: functional, organism-based; how it was run: as §2
Aspergillus fumigatus [14] = assay: Antifungal activity against Aspergillus fumigatus ATCC 90906 at 542.7 uM after 48 hrs by CLSI method; format: functional, organism-based
Aspergillus niger [15] = assay: Antifungal activity against Aspergillus niger ATCC 16404 after 48 h by CLSI method; settings: ATCC 16404, 48 h
Candida albicans [16] = assay: Antifungal activity against Candida albicans ATCC 60193 at 542.7 uM after 48 hrs by CLSI method; format: functional, organism-based; how it was run: as §5
Candida tropicalis [17] = assay: Antifungal activity against Candida tropicalis ATCC 750 at 542.7 uM after 48 hrs by CLSI method; format: functional, organism-based; how it was run: as §3
Cryptococcus neoformans [18] = assay: Antifungal activity against Cryptococcus neoformans ATCC 90113 after 72 hrs by CLSI method; format: functional, organism-based; settings: ATCC 90113, 72 h; how it was run: as §4
Pichia kudriavzevii [19] = assay: Antifungal activity against Candida krusei ATCC 6258 at 542.7 uM after 48 hrs by CLSI method; format: functional, organism-based; how it was run: as §3
Candida albicans [20] = assay: Antifungal activity against Candida albicans ATCC 90028 at 542.7 uM after 48 hrs by CLSI method; format: functional, organism-based; how it was run: as §5
Candida albicans [21] = assay: Antifungal activity against Fluconazole resistant Candida albicans isolate 1 at 542.7 uM after 48 hrs by CLSI method; format: functional, organism-based; how it was run: as §1
Aspergillus niger [22] = assay: Antifungal activity against Aspergillus niger ATCC 16404 at 542.7 uM after 48 hrs by CLSI method; format: functional, organism-based
Candida albicans [23] = assay: Antifungal activity against Candida albicans ATCC 200955 at 542.7 uM after 48 hrs by CLSI method; format: functional, organism-based; how it was run: as §5
Candida albicans [24] = assay: Antifungal activity against Candida albicans ATCC 32354 after 48 hrs by CLSI method; format: functional, organism-based; settings: ATCC 32354, 48 h; how it was run: as §6
Candida albicans [25] = assay: Antifungal activity against Candida albicans ATCC 14053 after 48 hrs by CLSI method; format: functional, organism-based; settings: ATCC 14053, 48 h; how it was run: as §6
Candida albicans [26] = assay: Antifungal activity against Candida albicans assessed as inhibition of growth at 100 uM; format: functional, organism-based
Candida albicans [27] = assay: Antifungal activity against Candida albicans assessed as inhibition of morphogenesis at 10 uM; format: functional, organism-based
Candida tropicalis [28] = assay: Antifungal activity against Candida tropicalis ATCC 750 after 48 hrs by CLSI method; format: functional, organism-based; settings: ATCC 750, 48 h; how it was run: as §3
[29] = tested on: Trichophyton mentagrophytes; assay: Antifungal activity against Trichophyton mentagrophytes ATCC MYA-4439 at 542.7 uM after 5 days by CLSI method; format: functional, organism-based
Aspergillus fumigatus [30] = assay: Antifungal activity against Aspergillus fumigatus ATCC 204305 at 542.7 uM after 48 hrs by CLSI method; format: functional, organism-based
Trichophyton rubrum [31] = assay: Antifungal activity against Trichophyton rubrum ATCC 10218 at 542.7 uM after 5 days by CLSI method; format: functional, organism-based
Trichophyton rubrum [32] = assay: Antifungal activity against Trichophyton rubrum ATCC MYA-4438 at 542.7 uM after 5 days by CLSI method; format: functional, organism-based
Candida albicans [33] = assay: Antifungal activity against Candida albicans ATCC 32354 at 542.7 uM after 48 hrs by CLSI method; format: functional, organism-based; how it was run: as §5
Candida albicans [34] = assay: Antifungal activity against Fluconazole resistant Candida albicans clinical isolate 1 after 48 hrs by CLSI method; format: functional, organism-based; how it was run: as §6
Candida albicans [35] = assay: Antifungal activity against Candida albicans ATCC 200955 after 48 hrs by CLSI method; format: functional, organism-based; settings: ATCC 200955, 48 h; how it was run: as §6

C=CCCCCCCCCC(=O)O [UNDECYLENIC ACID]
active: inhibition (Candida albicans [27])
379 µM: IC50 [10]
> 543 µM: IC50 (Candida parapsilosis [5]) | IC50 (Pichia kudriavzevii [7]) | IC50 (Candida albicans [8]) | IC50 (Candida albicans [9]) | IC50 (Candida albicans [24]) | IC50 (Candida albicans [25]) | IC50 (Candida tropicalis [28]) | IC50 (Candida albicans [34]) | IC50 (Candida albicans [35])
279 µM: IC50 [13]
415 µM: IC50 (Aspergillus niger [15])
543 µM: MIC (Trichophyton rubrum [3]) | MIC [10] | MIC (Trichophyton rubrum [11]) | MIC [13] | MFC (Cryptococcus neoformans [18])
270 µM: IC50 (Trichophyton rubrum [11])
271 µM: MFC (Cryptococcus neoformans [6]) | MIC (Cryptococcus neoformans [18])
111 µM: IC50 (Trichophyton rubrum [3])
136 µM: MIC (Cryptococcus neoformans [6])
inactive: Activity (Candida albicans [1]) | Activity (Candida albicans [2]) | Activity (Candida parapsilosis [4]) | Activity (Aspergillus flavus) | Activity (Nakaseomyces glabratus) | Activity [12] | Activity (Aspergillus fumigatus [14]) | Activity (Candida albicans [16]) | Activity (Candida tropicalis [17]) | Activity (Pichia kudriavzevii [19]) | Activity (Candida albicans [20]) | Activity (Candida albicans [21]) | Activity (Aspergillus niger [22]) | Activity (Candida albicans [23]) | inhibition (Candida albicans [26]) | Activity [29] | Activity (Aspergillus fumigatus [30]) | Activity (Trichophyton rubrum [31]) | Activity (Trichophyton rubrum [32]) | Activity (Candida albicans [33])
25.3 µM: IC50 (Cryptococcus neoformans [18])
2.7 µM: IC50 (Cryptococcus neoformans [6])
